Efflux pump inh = antifungal efflux pump inhibition, Nile Red retention. inhibition, % at 10 µM. S. cerevisiae Candida pump triplex. actives 0.44% (n = 330,000);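 active = plate passing quality check with inhibition over a set limit, or well fluorescence over plate mean plus 4 SD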;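 also: Nile Red retained in pooled yeast measured as flow cytometry median fluorescence; 0% = buffer negative control and 100% = Enniatin B positive control; higher means more Nile Red kept so more efflux inhibition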
GSK3A inh = inhibitors of human GSK-3 alpha kinase; P49840; inhibition, % at 10 µM; actives 0.1% (n = 320,000); ADP-Glo luminescence, 60 min;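 active = more than half of replicates show inhibition above 20%; inconclusive = some but at most half of replicates above 20% inhibition; inactive = no replicate shows inhibition above 20%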;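 also: GST-tagged GSK-3 alpha with peptide substrate and 25 µM ATP; 0% = DMSO neutral wells and 100% = GW8510 positive control wells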
Target sequence (P49840 whole entry, looked up): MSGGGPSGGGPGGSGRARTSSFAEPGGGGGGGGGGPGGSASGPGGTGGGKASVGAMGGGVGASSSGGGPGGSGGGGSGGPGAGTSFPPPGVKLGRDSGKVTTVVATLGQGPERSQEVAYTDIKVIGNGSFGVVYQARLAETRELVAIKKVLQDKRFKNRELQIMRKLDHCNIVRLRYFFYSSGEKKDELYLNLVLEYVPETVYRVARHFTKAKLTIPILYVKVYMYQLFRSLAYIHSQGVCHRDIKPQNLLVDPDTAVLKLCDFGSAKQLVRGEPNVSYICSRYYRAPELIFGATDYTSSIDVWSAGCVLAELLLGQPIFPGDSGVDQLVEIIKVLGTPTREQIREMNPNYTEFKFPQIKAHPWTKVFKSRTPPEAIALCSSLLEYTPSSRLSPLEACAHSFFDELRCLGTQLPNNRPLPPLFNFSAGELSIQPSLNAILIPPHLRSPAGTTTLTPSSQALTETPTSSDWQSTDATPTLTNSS
PolyA inhibitor = blocks polyadenylation in yeast reporter cells | S. cerevisiae SKY197-pL101 polyadenylation reporter, beta-gal luminescence; efflux-impaired pdr1/pdr3 knockout yeast; score 100 = 6 SD above DMSO | activity score, % at 12 µM | actives 0.02% (n = 300,000) | AID 1875;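 active = lowest replicate activity score at least 50, where 100 means six control SD above control mean; inconclusive = lowest score under 50 but half or more replicates reach 50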;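 also: yeast exposed to compound for 9 h at 30 °C; higher score means more reporter readthrough which indicates perturbed polyadenylation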
STK33 inh = inhibitors of human STK33 kinase; inhibition, % at 10 µM; actives 0.073% (n = 320,000); purified STK33, MBP phosphorylation, ADP-Glo luminescence;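 active = inhibition at or above 25%, using the most active replicate where run in duplicate; inactive = inhibition below 25%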
GSK3B inh = blocks human GSK3beta kinase activity | GST-GSK3beta kinase, ADP-Glo luminescence, 60 min; active compounds read low | activity score (negative = inhibition), % at 10 µM | AID 2097 | actives 0.038% (n = 300,000) | P49841;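 active = more than half of replicate wells score below -50%, meaning over 50% inhibition versus plate controls; inconclusive = some replicates but at most half score below -50%; inactive = no replicate scores below -50%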;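 also: 0% = median DMSO wells and -100% = median GW8510 positive control wells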
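test system = GST-tagged human GSK3beta kinase, cell-free | reagent = 25 µM ATP with peptide substrate | dosing = one dose of 10 µM per compound | schedule = 60 min reaction, RT | detection = luminescent ADP-Glo measurement of ADP formed | control set = DMSO neutral wells and GW8510 at 20 µM as positive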
Numbers without * were called inactive; ? = inconclusive; · = no result shown. A selection: hits, their analogues and other compounds. The true share with any hit is near 0.6%.

SMILES	Efflux pump inh	GSK3A inh	PolyA inhibitor	STK33 inh	GSK3B inh
COc1ccc(CNC(=O)C(=O)NCC2OCCN2S(=O)(=O)c2ccc(F)cc2)cc1 (stereo not drawn)	0.1	0.2	-10.7	-3.4	2.4
CC(C)=CCc1c(O)ccc2c1OC(c1ccc(O)c(O)c1)CC2=O (stereo not drawn)	-0.1	76.0*	1.4	2.5	-50.2*
CCN(CC)C(=O)Cn1c(=O)n(CCC(=O)Nc2ccc(F)cc2)c(=O)c2sccc21	-0.2	0.6	10.5	0.8	4.7
COc1ccc(OCCN2CCOCC2)cc1	-0.1	-0.3	22.2	-2.0	-3.3
C#CCOCCOCCOCCNc1nc(N2CCN(C(=O)CCCCCCCCCCNC(=O)[C@H](CCCCN)n3cc(C[C@@H](C)CC)nn3)CC2)nc(N2CCN(C(=O)CCCCCCCCCCNC(=O)[C@H](CCCN=C(N)N)n3cc(C[C@@H](C)CC)nn3)CC2)n1	1.4	13.5	·	29.2*	·
Cc1cnc(NC(=O)C2CC(=O)N(c3ccc4c(c3)OCCO4)C2)s1 (stereo not drawn)	-0.2	50.1*	·	-0.6	·
O=C(O)c1ccc(N=Nc2c(O)[nH]c3ccccc23)cc1	-0.1	50.6*	-5.5	29.1*	-1.0
CC(C)CN(C(=O)/C=C/c1nc2ccccc2s1)C1CCS(=O)(=O)C1 (stereo not drawn)	0.2	-0.9	-9.1	-0.2	-0.1
Cc1ccc(-c2noc(CCCC(=O)NCC3CCCO3)n2)cc1 (stereo not drawn)	-0.1	3.4	-20.6	-1.2	-7.6
COc1ccc(-c2c3c(cc4ncn(Cc5ccccc5)c24)COC3=O)cc1	0.0	0.4	·	-1.7	·
COC(=O)c1ccc(-c2csc(NC(=O)C3=COCCO3)n2)cc1	0.2	0.0	-2.2	-0.8	-23.7
C/C(=C\C=C(C#N)C#N)c1cc(C#N)c(N)o1	·	·	58.9*	·	0.2
Cc1ccccc1/C=C/c1cc[n+](C)cc1	-0.1	-0.5	2.0	0.0	-0.1
O=C(CSc1n[nH]c(-c2ccccn2)n1)Nc1ccccc1F	-0.1	-2.3	-3.4	3.1	-1.6
CCC(C)N1C(=O)/C(=C/c2c(NCCCOC(C)C)nc3c(C)cccn3c2=O)SC1=S (stereo not drawn)	0.8*	4.0	·	-0.1	·
CCCN1C(=O)/C(=C/c2c(NCCCOC(C)C)nc3c(C)cccn3c2=O)SC1=S	0.4	-1.3	3.9	-0.4	-0.7
C/C(=N\NC(=O)CCc1ccccc1)C1C(=O)c2ccccc2C1=O	0.0	-3.5	7.7	-1.2	4.0
Cc1ccc(OCC(O)Cn2c(N3CCCCC3)nc3c2c(=O)[nH]c(=O)n3C)cc1C (stereo not drawn)	0.3	-0.8	4.8	-1.4	3.3
O=C1C=C(c2ccccc2)OC(=O)C1C(=O)c1ccccc1 (stereo not drawn)	0.0	-0.4	120.9*	-0.7	1.5
CN1CCN(CCn2c(=S)[nH]c3ccccc3c2=O)CC1	0.0	-1.8	1.4	0.5	1.0
Cc1ncc(/C=C2\C(=O)Nc3ccccc32)[nH]1	-0.1	7.1	3.8	76.0*	0.1
c1ccc(COc2cccc(CN3CCc4ccccc4C3)c2)cc1	0.4	-3.3	-10.8	-1.0	-2.7
CN(Cc1nc2c(s1)CCCC2)C(=O)CCc1nnc(-c2ccc3c(c2)OCO3)o1	0.4	57.8*	-25.4	-0.4	-32.9
CN1CCN(c2ccc(NC(=O)c3ccc(-c4ccc(Cl)cc4)o3)cc2)CC1	0.1	1.6	0.5	-0.3	-6.7
C#CCOCCOCCOCCNc1nc(N2CCN(C(=O)CCCCCCCCCCNC(=O)[C@H]([C@@H](C)CC)n3cc(CCCCN=C(N)N)nn3)CC2)nc(N2CCN(C(=O)CCCCCCCCCCNC(=O)[C@H](CCCN=C(N)N)n3cc(C[C@@H](C)CC)nn3)CC2)n1	6.2*	-13.9	·	30.9*	·
SMILES	Efflux pump inh	GSK3A inh	PolyA inhibitor	STK33 inh	GSK3B inh
CC(=O)Nc1ccc(Oc2ccc([N+](=O)[O-])cc2Cl)cc1	0.0	0.6	14.4	-0.1	-2.4
O=C(O)c1ccc(N=Cc2c(O)ccc3oc4c(c23)CCCC4)cc1	-0.1	7.2	-8.0	45.8*	0.8
C/C(=N\NC(=O)c1ccc(Cl)cc1)c1ccc(Br)s1	-0.1	-2.7	-11.8	-0.2	1.4
Oc1ccccc1N=Cc1c(O)ccc2oc3c(c12)CCCC3	0.3	1.4	-0.6	5.1	1.2
Cc1nc(=O)c(-c2ccccc2)c(C)n1CCCCCC(=O)O	0.1	-1.5	22.9	0.1	-3.9
O=C(O)c1ccccc1CSc1nc2ccccc2n1Cc1ccccc1C(=O)O	-0.1	-3.8	8.9	-1.4	-0.7
CCOC(=O)CN1CC23C=CC(O2)C(C(=O)Nc2cc(OC)ccc2OC)C3C1=O (stereo not drawn)	0.9*	11.4	7.5	9.3	2.8
COc1cc(/C=C/C(=O)/C=C(O)/C=C/c2ccc(O)c(OC)c2)ccc1O	0.6	2.4	·	61.1*	·
CC(NC(=O)C(C)N1CCN(Cc2ccccc2)CC1)c1ccc(F)cc1 (stereo not drawn)	-0.2	0.9	1.3	-1.4	-1.6
CCn1c(SC2CCOC2=O)nnc1-c1ccc(Cl)cc1 (stereo not drawn)	0.0	-0.5	10.8	-0.2	1.1
Cc1ccc(NC(=O)C2CCN(S(=O)(=O)c3ccc4c(c3)OCCO4)CC2)c(O)c1	-0.1	0.1	-31.0	-1.7	-3.9
CC(C(=O)c1ccc(-c2ccccc2)cc1)[n+]1cccc(NC(=O)c2ccccc2)c1 (stereo not drawn)	-0.1	12.9	-4.9	0.1	-12.8
COc1ccc(OC)c(S(=O)(=O)Nc2ccc3c(c2)n(C)c(=O)n3C)c1	-0.1	-1.9	-1.4	-1.4	0.2
COC(=O)c1cccc2c1-c1ccccc1/C2=N/O	0.0	16.7	-27.5	29.6*	-3.5
CCOc1cc(/C=C2\N=C(SC(C)C(N)=O)N(c3ccc(OC(F)F)cc3)C2=O)ccc1O (stereo not drawn)	-0.1	0.2	157.5*	-2.3	-0.3
CCN1C(=O)c2cccc3c(S(=O)(=O)N(C(=O)c4ccncc4)c4ccc(OC)cc4)ccc1c23	-0.2	2.6	13.4	2.3	-2.4
COc1cc(/C=C/C(=O)CC(=O)/C=C/c2ccc(O)c(OC)c2)ccc1O	1.3	-0.7	-14.5	63.9*	-1.8
CN1CCN(c2ccc(NC(=O)c3ccc(-c4cccc([N+](=O)[O-])c4)o3)cc2)CC1	0.1	4.3	9.8	35.8*	0.8
CC1=C(C(=O)OCc2ccc3c(c2)OCO3)C(c2ccccc2)NC(=O)N1 (stereo not drawn)	-0.2	62.5*	-7.4	-1.4	0.4
CCc1ncc(/C=C2\C(=O)Nc3ccccc32)[nH]1	-0.1	9.4	-0.9	48.5*	-3.5

Screening data: PubChem BioAssay, several laboratories
